CXCR6 block – inhibitors of human CXCR6 receptor; AID 602244; CHO-K1 PathHunter CXCR6 beta-arrestin, luminescence; hit rate 0.36% among 360,000; inhibition, % at 20 µM; O00574; in the data active = inhibition above about 34%, passing the limit was not always enough;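 note: antagonist mode with CXCL16 agonist at 10 nM final; 0% = 10 nM CXCL16 with DMSO and 100% = unstimulated wells without agonist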
APJ ag – agonists of human APJ apelin receptor; P35414; CHO-K1 APJ PathHunter beta-arrestin, luminescence; 0% DMSO wells, 100% apelin; activation, % at 20 µM; hit rate 0.11% among 330,000; AID 2520;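 active = activation more than six SD over the plate average, tested at 20 µM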;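 note: 0% = DMSO alone and 100% = apelin-13 at 10 nM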
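assay system = CHO-K1 APJ beta-arrestin complementation cell line | input = cell density 1000 per well | dosing = compound 20 µM once, DMSO 1% | timing = compound 90 min 25 °C, reagent 1 h | measured by = luminescence from split beta-galactosidase complementation, Galacton Star/Emerald II substrate | read-out basis = APJ agonist activity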
CCR6 antag – blocks CCL20-driven beta-arrestin recruitment at human CCR6; hit rate 0.49% among 340,000; P51684; CHO-K1 CCR6 PathHunter beta-arrestin, luminescence, CCL20-stimulated; AID 493098; inhibition, % at 20 µM;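 active = compounds whose inhibition of the agonist-driven luminescence signal at 20 µM reaches about 50%, limit read from the data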;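 note: cells stimulated with CCL20 at 14 nM final; plate controls were DMSO with CCL20 for no effect and DMSO without agonist for full effect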
Target sequence (P51684 whole entry, looked up): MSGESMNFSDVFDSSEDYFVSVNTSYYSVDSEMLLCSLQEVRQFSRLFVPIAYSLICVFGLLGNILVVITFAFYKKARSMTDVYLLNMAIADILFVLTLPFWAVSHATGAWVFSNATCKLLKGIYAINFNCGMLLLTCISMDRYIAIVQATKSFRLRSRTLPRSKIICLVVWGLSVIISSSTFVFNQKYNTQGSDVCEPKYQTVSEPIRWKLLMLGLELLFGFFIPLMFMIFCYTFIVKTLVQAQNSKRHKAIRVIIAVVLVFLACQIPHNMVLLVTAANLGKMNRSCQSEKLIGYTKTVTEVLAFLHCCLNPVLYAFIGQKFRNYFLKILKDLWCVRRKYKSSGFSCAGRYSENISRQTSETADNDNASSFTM
EBI2 antag – antagonists of human EBI2 receptor; P32249; EBI2 beta-arrestin recruitment, luminescence, 7a,25-OHC stimulated; inhibition, % at 5 µM; hit rate 0.81% among 360,000; AID 651636; in the data active = inhibition above about 38%;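 note: enzyme fragment complementation signal reports receptor beta-arrestin coupling in cells; 0% = agonist plus DMSO wells and 100% = wells without agonist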
APJ antagonist – antagonists of human APJ apelin receptor; P35414; CHO-K1 APJ beta-arrestin complementation, luminescence; inhibition, % at 20 µM; hit rate 0.32% among 330,000;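 active = inhibition above about 40% at 20 µM, limit read from the data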;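 note: cells challenged with 10 nM apelin-13 agonist together with compound; plate controls were apelin-13 plus DMSO wells for no effect and DMSO wells lacking apelin-13 for full effect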
EBI2 conf – EBI2 (human) antagonism, single concentration confirmation | shares compounds with EBI2 antag | EBI2 beta-arrestin luminescence, 7a,25-OHC antagonism | inhibition, % at 5 µM | hit rate 29% among 2,400 | AID 651997;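 active = inhibition of at least 50%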
EBI2 agonist – counter-screen for EBI2 antagonists: EBI2 agonist activity; 2,400 tested, under 10 active; shares compounds with EBI2 antag; activation, % at 5 µM; EBI2-expressing cells, agonist mode, luminescence, 60 min; 0% vehicle, 100% 7α,25-dihydroxycholesterol control;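 active = activation of at least 50%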
bGal cs – inhibits E. coli beta-galactosidase, counter-screen for EBI2 antagonists | shares compounds with EBI2 antag | purified beta-galactosidase, luminescent Galacton Star, 15 min | inhibition, % at 5 µM | hit rate 1% among 2,400 | AID 652176;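 active = replicate-average signal at least 3 plate SD below neutral wells, shown as high inhibition, flagging enzyme-inhibiting false positives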;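 note: 0% = DMSO wells with enzyme and 100% = wells lacking enzyme; higher means stronger loss of beta-gal luminescence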
* marks the source's active call; other numbers are inactive results; nt = no result shown. An excerpt weighted towards active compounds, which were near 1.5% of everything screened.

SMILES	CXCR6 block	APJ ag	CCR6 antag	EBI2 antag	APJ antagonist	EBI2 conf	EBI2 agonist	bGal cs
COC(=O)[C@]12CCCCC=C1N(Cc1ccc(Cl)cc1Cl)C(=O)[C@H](CC(=O)NCCC(C)C)C2	4	nt	nt	22	nt	nt	nt	nt
COc1ccc([C@H]2CC(=O)C=C(c3ccc(C)c([N+](=O)[O-])c3)C2)cc1	-2	-1	13	41	-4	nt	nt	nt
O=C(c1cc2ccccn2n1)N1CCN(c2cccc(C(F)(F)F)c2)CC1	6	0	-15	11	0	nt	nt	nt
Cc1ccc(S(=O)(=O)NCCC(=O)NNC(=O)COc2ccc(Br)cc2)cc1C	2	1	13	63*	0	25	-1	-15
O=C(/C=C/c1ccc(Br)cc1)c1ccc(NC(=O)c2ccco2)cc1	2	-1	0	43*	5	9	-1	-8
COc1ccc(CCNC(=O)CSc2cn(Cc3cccc(C)c3)c3ccccc23)cc1OC	22	-7	30	55*	7	29	-1	-9
CC1(C(=O)N2CCN(c3ccc([N+](=O)[O-])cc3)CC2)CC1(Cl)Cl (stereo unspecified)	4	-1	-3	4	-10	nt	nt	nt
Cc1ccc(NC(NC(=O)Cc2ccccc2)C(Cl)(Cl)Cl)cc1 (stereo unspecified)	6	nt	21	44*	nt	6	1	5
Cc1cc(C(=O)NCC(=O)OCC(=O)N(C2CCCCC2)C2CCCCC2)ccc1[N+](=O)[O-]	-2	-3	11	81*	8	47	-1	-8
CN(C)CCN1CCN(C2CN(C3CCCC3)S(=O)(=O)C2)CC1 (stereo unspecified)	1	nt	nt	-6	nt	nt	nt	nt
O=C(O)c1cccc2c1C(=O)c1ccccc1-2	-11	5	-8	10	-8	nt	nt	nt
COc1ccc2cc(C(=O)/C=C/c3cc(OC)c(O)c(OC)c3)ccc2c1	16	0	29	30	1	nt	nt	nt
O=C(NCC(c1ccco1)N1CCc2ccccc2C1)C(=O)Nc1cc(F)ccc1F (stereo unspecified)	7	-7	16	4	9	nt	nt	nt
O=C(CNC(=S)NC(=O)c1ccc(F)cc1)c1ccccc1	9	-1	3	-4	11	nt	nt	nt
N#CC(=C1CCCC1)c1nc(-c2ccccc2)cs1	4	0	2	40	-15	nt	nt	nt
COc1ccc(NC(=O)CCN2CCN(S(=O)(=O)c3cc(Cl)ccc3Cl)CC2)cc1	2	-1	0	48*	-1	26	-1	-6
COc1ccc(S(=O)(=O)N2CCN(C(=O)c3cc(C)on3)CC2)cc1	-6	0	-1	-13	2	nt	nt	nt
Cc1ccc(N/C=C(/C#N)c2ccsc2)cc1	-10	-4	22	28	9	nt	nt	nt
Cn1cccc1Cc1nnc(SCC(=O)Nc2cccc(F)c2)n1CCc1ccccc1	7	-1	1	45*	16	39	-2	-8
COc1ccc(CCC(=O)N2c3ccccc3N=C(c3ccc4c(c3)OCO4)C2C(=O)NCc2ccccc2)cc1 (stereo unspecified)	nt	nt	nt	12	nt	nt	nt	nt
O=C(/C=C/c1ccccc1)N1CCN(S(=O)(=O)c2ccc(F)cc2)CC1	4	-1	6	79*	5	68*	0	6
N/C(=N\OC(=O)c1ccc(Cl)c(Cl)c1)c1ccccn1	-15	10	-20	-19	-103	nt	nt	nt
Cc1c2cnccc2c(C)c2c1oc1ccccc12	-8	nt	-7	5	nt	nt	nt	nt
CS(=O)(=O)N(CC(=O)NCCSCc1cccc(Cl)c1)c1ccc(F)cc1	5	-2	18	18	-12	nt	nt	nt
Cc1cccc(C)c1N1CCN(C(=O)Nc2ccc3c(c2)OCCO3)CC1	-4	1	8	64*	-5	54*	0	7
SMILES	CXCR6 block	APJ ag	CCR6 antag	EBI2 antag	APJ antagonist	EBI2 conf	EBI2 agonist	bGal cs
Cc1ccc(-c2nc3ncccn3c2Nc2ccccc2C)o1	1	-3	3	0	3	nt	nt	nt
O=C(c1ccc2ccccc2c1)N1CCN(S(=O)(=O)/C=C/c2ccccc2)CC1	1	-3	21	90*	8	77*	0	-6
CC(=O)Nc1ccc(Nc2ccc3nonc3c2[N+](=O)[O-])cc1	-6	1	-6	-10	-13	nt	nt	nt
COc1ccc(Cl)c(-c2cc(C(=O)Nc3ccccc3)[nH]n2)c1	-6	nt	nt	11	nt	nt	nt	nt
O=C(/C=C/c1ccccc1)N1CCN(c2ccc([N+](=O)[O-])c(N3CCOCC3)c2)CC1	-4	4	15	78*	18	58*	-2	-7
O=C(Nc1ccc(Oc2ccccc2)nc1)C1CCCCN1Cc1cccc(OCCO)c1 (stereo unspecified)	-11	-1	15	63*	-49	58*	1	1
COc1cccc([C@@H]2Oc3ccc(OC)cc3C(=O)[C@H]2O)c1	3	-15	34	6	-15	nt	nt	nt
O=C(c1ccc(-n2cccc2)cc1)N1CCN(Cc2ccccc2)CC1	-2	-1	6	84*	6	73*	-1	-13
O=C(Nc1cc(S(=O)(=O)N2CCCCC2)ccc1O)c1ccccc1NS(=O)(=O)c1ccc(F)c(F)c1	-4	6	2	13	-14	nt	nt	nt
O=C(COc1ccccc1N1C(=O)C2C3C=CC(C3)C2C1=O)c1ccccc1 (stereo unspecified)	3	-5	-2	-2	-1	nt	nt	nt
CSc1ccc(/C=C/C(=O)c2ccc(NC(C)=O)cc2)cc1	6	-2	10	80*	2	40	0	6
CC1=C/C(=N\NC(=S)Nc2cccnc2)CC(C)(C)C1	11	nt	46	39*	nt	78*	-2	-9
O=C1C=C(c2ccc3c(c2)oc2ccccc23)C[C@@H](c2ccc(Cl)cc2)C1	10	-5	5	62*	1	23	2	5
COc1ccccc1-c1ccc2c(c1)O[C@@H](CN(C)C(=O)Nc1cccc(F)c1)[C@H](C)CN([C@H](C)CO)S2(=O)=O	-14	nt	nt	44*	nt	2	2	2
O=C(OCc1nnc(-c2ccc([N+](=O)[O-])cc2)o1)C1CCN(C(=O)c2ccc(Cl)cc2)CC1	-18	4	4	50*	-27	15	4	4
CCCCC1CC2=C(C(=O)OC(C)(C)O2)C(c2ccc(F)cc2)O1 (stereo unspecified)	-1	nt	nt	-12	nt	nt	nt	nt
CCCCn1nnnc1C(c1cccc2ccccc12)N1CCN(C/C=C/c2ccccc2)CC1 (stereo unspecified)	19	nt	nt	44*	nt	30	0	4
Cc1ccc(C2=CC(=O)C[C@H](c3ccc(F)cc3)C2)cc1	12	-3	26	70*	9	36	2	6
